ChEMBL document CHEMBL1135935, “Halogenated diazirines as photolabel mimics of the inhaled haloalkane anesthetics” (J Med Chem, 2002)

Experiments:
[1] = Dissociation constant for a single binding site
In short: (§1)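 Bovine serum albumin (10 mg/mL) was pre-equilibrated with ~5 mCi tritiated water in 1 M GdnCl, 0.1 M NaH2PO4 pH 8.5 for ≥18 h at room temperature. Exchange-out ran with compound present. Aliquots were taken at timed intervals over ≥6 h, precipitated in ice-cold 10% TCA, filtered, and counted by scintillation. PFR came from the last 3–5 shared hydrogens. KD was derived from PFr = 1 + ([compound]/KD)^n.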

Albumin = Albumin (Homo sapiens, UniProt P02768); test: Inhibitory concentration bound to tryptophan containing region of Serum albumin in fluorescence quenching
In short: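 Increasing compound concentrations were added from stock buffer solutions to ~2 µM human serum albumin, which has a single Trp-214. The cuvette was kept air-free. Excitation was 295 nm with emission scanning at room temperature. Fluorescence maxima were corrected for inner-filter effects, and EC50 and Hill slope were derived.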

[2] = Effective concentration for tadpole immobility after 5 min (slow recovery); assay type: functional, frog; settings: Amphibia, read-out: ED50 (the source's name)
In short: (§2)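 Tadpoles were exposed to compound in pond water and scored for loss of righting reflex over 5 min. They were then moved to fresh pond water and watched for recovery, intermittently for 3 h. EC50 values are estimates within 2-fold.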

[3] = (§3) Effective concentration to potentiate GABA responses; assay type: functional
In short: (§4)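 Stage V–VI Xenopus oocytes were defolliculated with collagenase and injected with 1–2 ng of each subunit cRNA in a 1:1 ratio. They were kept in ND96 with 50 µg/mL gentamicin at 18 °C for 3–5 days. Voltage-clamp recording was done under continuous ND96 superfusion (pH 7.5).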

[4] = Effective concentration for rapid onset of reversible immobility (tadpole) at about 0.1 mM; assay type: functional, frog; in short: as §2
[5] = as §3; assay type: functional; in short: as §4; remark: listed apart in the source
[6] = Dissociation constant for a single binding site at 5 mM concentration; in short: as §1
[7] = Effective concentration for tadpole immobility (less potent); assay type: functional, frog; in short: as §2

Chain of Albumin (P02768 whole entry): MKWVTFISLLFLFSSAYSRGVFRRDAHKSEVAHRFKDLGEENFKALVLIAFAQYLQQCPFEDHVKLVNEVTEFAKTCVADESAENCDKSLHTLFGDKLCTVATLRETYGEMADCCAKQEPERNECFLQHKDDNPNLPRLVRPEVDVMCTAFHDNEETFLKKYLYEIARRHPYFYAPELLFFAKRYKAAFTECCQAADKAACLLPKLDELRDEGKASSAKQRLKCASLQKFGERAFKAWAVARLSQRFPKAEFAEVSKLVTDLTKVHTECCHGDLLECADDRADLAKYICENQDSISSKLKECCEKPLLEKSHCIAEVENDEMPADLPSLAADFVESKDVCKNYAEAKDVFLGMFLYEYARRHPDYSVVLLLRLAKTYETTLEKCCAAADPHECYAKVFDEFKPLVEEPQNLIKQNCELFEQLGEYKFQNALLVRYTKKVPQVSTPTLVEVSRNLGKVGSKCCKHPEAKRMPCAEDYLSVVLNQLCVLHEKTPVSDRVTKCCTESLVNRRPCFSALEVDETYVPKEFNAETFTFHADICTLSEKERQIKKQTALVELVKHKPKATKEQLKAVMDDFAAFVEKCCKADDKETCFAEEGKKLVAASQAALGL

Structure (SMILES)	Kd [1] [µM]	IC50 (Albumin) [µM]	EC50 [2] [µM]	ED50 [3] [µM]	EC50 [4] [µM]	EC50 [5] [µM]	Kd [6] [µM]	EC50 [7] [µM]
FC(F)(F)C(Cl)Br (configuration not stated) [HALOTHANE]	900	2900	–	–	–	–	–	–
FC(Cl)C(F)(F)C1(Br)N=N1 (configuration not stated)	600	700	300	80	–	–	–	–
FC(F)(F)C1(Br)N=N1	5600	400	–	–	–	–	–	–
FC(F)(C(Cl)Br)C1N=N1 (configuration not stated)	200	800	–	–	100	50	–	–
[N-]=[N+]=CC(F)(F)F	–	1200	–	–	–	–	1300	–
FC(Cl)C(F)(F)C1(F)N=N1 (configuration not stated)	4800	2200	–	–	–	–	–	2500
